Data published in ChEMBL document CHEMBL1142492 (J Med Chem, 2008).

Key:
Rattus norvegicus [1] = species: Rattus norvegicus; conditions: 3 uM
[2] = target: RAF proto-oncogene serine/threonine-protein kinase (Homo sapiens) (UniProt P04049); test: Inhibition of RAF1 at 3 uM
[3] = target: Protein kinase C eta type (Homo sapiens) (UniProt P24723); test: Inhibition of PRKCH at 3 uM
[4] = target: Cyclin-dependent kinase 19 (Homo sapiens) (UniProt Q9BWU1); test: Inhibition of CDK11 at 3 uM
[5] = target: D(2) dopamine receptor (Homo sapiens) (UniProt P14416); test: Inhibition of human dopamine D2S receptor at 3 uM
Outline: (§1)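 Counter-screen binding/enzyme panel at single 3 μM, n=2; results as percent inhibition. Species per target as listed (rat NMDA, GABAA sites; human receptors, transporters; rabbit ACE).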

[6] = target: Dual specificity protein kinase CLK3 (Homo sapiens) (UniProt P49761); test: Inhibition of CLK3 at 3 uM
[7] = target: Aurora kinase C (Homo sapiens) (UniProt Q9UQB9); test: Inhibition of AURKC at 3 uM
Rattus norvegicus [8] = species: Rattus norvegicus; conditions: 3 uM; remark: listed apart in the source
Rattus norvegicus [9] = species: Rattus norvegicus; conditions: 3 uM; remark: listed apart in the source
in vivo = conditions: Sprague-Dawley, rat, po, 2 mg/kg
[10] = target: Cyclin-dependent kinase 15 (Homo sapiens) (UniProt Q96Q40); test: Inhibition of PFTAIRE2 at 3 uM
[11] = target: Cyclin-dependent kinase 3 (Homo sapiens) (UniProt Q00526); test: Inhibition of CDK3 at 3 uM
[12] = target: Serine/threonine-protein kinase NLK (Homo sapiens) (UniProt Q9UBE8); test: Inhibition of NLK at 3 uM
[13] = Clearance in Sprague-Dawley rat at 1 mg/kg, iv; conditions: in vivo
[14] = target: Activin receptor type-2B (Homo sapiens) (UniProt Q13705); test: Inhibition of ACVR2B at 3 uM
[15] = target: Mitogen-activated protein kinase kinase kinase 5 (Homo sapiens) (UniProt Q99683); test: Inhibition of MAP3K5 at 3 uM
[16] = tested on: Mast/stem cell growth factor receptor Kit (Homo sapiens), P10721 [V559D]; test: Inhibition of KIT V559D mutant at 3 uM
[17] = target: Serine/threonine-protein kinase SIK1 (Homo sapiens) (UniProt P57059); test: Inhibition of SNF1LK at 3 uM
[18] = target: Receptor-interacting serine/threonine-protein kinase 4 (Homo sapiens) (UniProt P57078); test: Inhibition of RIPK4 at 3 uM
CYP2C9 = CYP2C9 (Homo sapiens, UniProt P11712); test: Inhibition of human CYP2C9 at 10 uM; type: ADME
[19] = target: Serine/threonine-protein kinase STK11 (Homo sapiens) (UniProt Q15831); test: Inhibition of LKB1 at 3 uM
[20] = tested on: Tyrosine-protein kinase ABL1 (Homo sapiens), P00519 [T315I]; test: Inhibition of ABL1 T315I mutant at 3 uM
[21] = target: Serine/threonine-protein kinase RIO2 (Homo sapiens) (UniProt Q9BVS4); test: Inhibition of RIOK2 at 3 uM
[22] = target: Platelet-activating factor receptor (Homo sapiens) (UniProt P25105); test: Inhibition of human PAF at 3 uM
[23] = target: Serine/threonine-protein kinase N1 (Homo sapiens) (UniProt Q16512); test: Inhibition of PKN1 at 3 uM
[24] = target: Mitogen-activated protein kinase 14 (Homo sapiens) (UniProt Q16539); test: Inhibition of p38-alpha at 3 uM
[25] = tested on: Tyrosine-protein kinase ABL1 (Homo sapiens), P00519 [F317L]; test: Inhibition of ABL1 F317L mutant at 3 uM
[26] = target: SRSF protein kinase 1 (Homo sapiens) (UniProt Q96SB4); test: Inhibition of SRPK1 at 3 uM
[27] = target: Serine/threonine-protein kinase DCLK2 (Homo sapiens) (UniProt Q8N568); test: Inhibition of DCAMKL2 at 3 uM
[28] = target: Histamine H2 receptor (Homo sapiens) (UniProt P25021); test: Inhibition of human histamine H2 receptor at 3 uM
Outline: as §1

[29] = target: Endothelin-1 receptor (Homo sapiens) (UniProt P25101); test: Inhibition of human endothelin ETA receptor at 3 uM
Outline: as §1

Homo sapiens = species: Homo sapiens; conditions: 3 uM
[30] = tested on: Tyrosine-protein kinase ABL1 (Homo sapiens), P00519 [Y253F]; test: Inhibition of ABL1 Y253F mutant at 3 uM
[31] = target: Cyclin-dependent kinase 14 (Homo sapiens) (UniProt O94921); test: Inhibition of PFTK1 at 3 uM
[32] = target: Mitogen-activated protein kinase kinase kinase 3 (Homo sapiens) (UniProt Q99759); test: Inhibition of MAP3K3 at 3 uM
[33] = target: Androgen receptor (Rattus norvegicus) (UniProt P15207); test: Inhibition of rat androgen receptor at 3 uM
[34] = target: Dual specificity mitogen-activated protein kinase kinase 4 (Homo sapiens) (UniProt P45985); test: Inhibition of MEK4 at 3 uM
[35] = target: Kappa-type opioid receptor (Homo sapiens) (UniProt P41145); test: Inhibition of human kappa opioid receptor at 3 uM
[36] = target: Serine/threonine-protein kinase Nek7 (Homo sapiens) (UniProt Q8TDX7); test: Inhibition of NEK7 at 3 uM
[37] = target: AP2-associated protein kinase 1 (Homo sapiens) (UniProt Q2M2I8); test: Inhibition of AAK1 at 3 uM
[38] = target: Interferon-induced, double-stranded RNA-activated protein kinase (Homo sapiens) (UniProt P19525); test: Inhibition of PRKR at 3 uM
[39] = target: Platelet-derived growth factor receptor alpha (Homo sapiens) (UniProt P16234); test: Inhibition of PDGFRA at 3 uM
[40] = target: Mitogen-activated protein kinase kinase kinase 7 (TAK1) (Homo sapiens) (UniProt O43318); test: Inhibition of TAK1 at 3 uM
[41] = Volume of distribution in Sprague-Dawley rat at 1 mg/kg, iv; conditions: in vivo
[42] = target: Serine/threonine-protein kinase PLK3 (Homo sapiens) (UniProt Q9H4B4); test: Inhibition of PLK3 at 3 uM
[43] = target: Macrophage colony-stimulating factor 1 receptor (Homo sapiens) (UniProt P07333); test: Inhibition of CSF1R at 3 uM
[44] = target: Atypical kinase COQ8A, mitochondrial (Homo sapiens) (UniProt Q8NI60); test: Inhibition of ADCK3 at 3 uM
[45] = target: Serine/threonine-protein kinase 33 (Homo sapiens) (UniProt Q9BYT3); test: Inhibition of STK33 at 3 uM
Chain of Serine/threonine-protein kinase 33 (Homo sapiens) (Q9BYT3 whole entry, looked up): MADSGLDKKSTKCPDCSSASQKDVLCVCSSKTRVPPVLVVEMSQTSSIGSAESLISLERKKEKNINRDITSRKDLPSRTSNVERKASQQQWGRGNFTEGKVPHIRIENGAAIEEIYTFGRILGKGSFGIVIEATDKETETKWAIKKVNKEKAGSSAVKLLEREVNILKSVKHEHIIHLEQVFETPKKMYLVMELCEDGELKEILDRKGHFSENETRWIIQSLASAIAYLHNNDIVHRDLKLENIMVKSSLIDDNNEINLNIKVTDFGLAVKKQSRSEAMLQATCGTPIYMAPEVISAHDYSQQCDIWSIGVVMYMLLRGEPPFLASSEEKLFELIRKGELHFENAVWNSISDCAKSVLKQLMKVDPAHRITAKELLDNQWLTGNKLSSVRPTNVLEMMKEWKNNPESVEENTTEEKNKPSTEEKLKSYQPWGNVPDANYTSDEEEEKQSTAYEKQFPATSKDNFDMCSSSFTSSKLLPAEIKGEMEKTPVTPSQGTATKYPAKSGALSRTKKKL

Chain of Atypical kinase COQ8A, mitochondrial (Homo sapiens) (Q8NI60 163-647 limits assumed): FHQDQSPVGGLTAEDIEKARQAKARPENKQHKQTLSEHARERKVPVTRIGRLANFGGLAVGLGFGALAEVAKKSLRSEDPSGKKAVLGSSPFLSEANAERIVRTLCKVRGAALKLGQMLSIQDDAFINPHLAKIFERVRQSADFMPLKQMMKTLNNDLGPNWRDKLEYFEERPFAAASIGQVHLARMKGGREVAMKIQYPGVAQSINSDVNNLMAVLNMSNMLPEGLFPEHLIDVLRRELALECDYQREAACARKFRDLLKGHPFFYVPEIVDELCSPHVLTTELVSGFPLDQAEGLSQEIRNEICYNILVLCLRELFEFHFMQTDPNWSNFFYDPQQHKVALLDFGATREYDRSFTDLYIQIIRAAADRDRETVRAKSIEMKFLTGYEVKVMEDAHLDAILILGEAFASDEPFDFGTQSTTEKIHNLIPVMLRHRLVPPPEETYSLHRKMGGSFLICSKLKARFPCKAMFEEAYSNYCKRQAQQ
Chain of Cyclin-dependent kinase 15 (Homo sapiens) (Q96Q40 whole entry): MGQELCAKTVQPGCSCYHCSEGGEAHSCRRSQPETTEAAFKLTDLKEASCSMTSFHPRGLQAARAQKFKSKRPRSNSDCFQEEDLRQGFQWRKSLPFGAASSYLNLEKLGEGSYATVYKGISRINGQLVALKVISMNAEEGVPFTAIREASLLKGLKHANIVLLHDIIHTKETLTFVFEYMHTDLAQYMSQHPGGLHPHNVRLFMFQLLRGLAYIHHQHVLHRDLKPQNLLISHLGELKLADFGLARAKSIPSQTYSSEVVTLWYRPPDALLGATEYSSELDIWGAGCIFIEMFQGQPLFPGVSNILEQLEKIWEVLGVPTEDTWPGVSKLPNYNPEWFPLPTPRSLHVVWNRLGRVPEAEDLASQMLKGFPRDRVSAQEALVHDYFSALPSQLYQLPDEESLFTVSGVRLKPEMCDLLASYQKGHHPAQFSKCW
Chain of D(2) dopamine receptor (Homo sapiens) (P14416 whole entry): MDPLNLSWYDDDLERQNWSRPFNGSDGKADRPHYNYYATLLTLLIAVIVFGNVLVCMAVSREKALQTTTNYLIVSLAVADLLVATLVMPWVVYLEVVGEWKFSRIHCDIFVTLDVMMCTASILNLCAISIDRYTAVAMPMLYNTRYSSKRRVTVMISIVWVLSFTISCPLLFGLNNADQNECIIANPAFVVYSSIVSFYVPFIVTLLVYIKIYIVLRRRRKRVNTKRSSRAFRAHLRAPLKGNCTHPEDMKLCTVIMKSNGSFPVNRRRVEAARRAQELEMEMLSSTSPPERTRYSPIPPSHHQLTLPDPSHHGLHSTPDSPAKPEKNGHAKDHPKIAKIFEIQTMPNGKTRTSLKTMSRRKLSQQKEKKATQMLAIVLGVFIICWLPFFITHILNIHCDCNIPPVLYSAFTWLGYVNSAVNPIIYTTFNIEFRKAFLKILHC
Chain of Mitogen-activated protein kinase kinase kinase 3 (Homo sapiens) (Q99759 whole entry): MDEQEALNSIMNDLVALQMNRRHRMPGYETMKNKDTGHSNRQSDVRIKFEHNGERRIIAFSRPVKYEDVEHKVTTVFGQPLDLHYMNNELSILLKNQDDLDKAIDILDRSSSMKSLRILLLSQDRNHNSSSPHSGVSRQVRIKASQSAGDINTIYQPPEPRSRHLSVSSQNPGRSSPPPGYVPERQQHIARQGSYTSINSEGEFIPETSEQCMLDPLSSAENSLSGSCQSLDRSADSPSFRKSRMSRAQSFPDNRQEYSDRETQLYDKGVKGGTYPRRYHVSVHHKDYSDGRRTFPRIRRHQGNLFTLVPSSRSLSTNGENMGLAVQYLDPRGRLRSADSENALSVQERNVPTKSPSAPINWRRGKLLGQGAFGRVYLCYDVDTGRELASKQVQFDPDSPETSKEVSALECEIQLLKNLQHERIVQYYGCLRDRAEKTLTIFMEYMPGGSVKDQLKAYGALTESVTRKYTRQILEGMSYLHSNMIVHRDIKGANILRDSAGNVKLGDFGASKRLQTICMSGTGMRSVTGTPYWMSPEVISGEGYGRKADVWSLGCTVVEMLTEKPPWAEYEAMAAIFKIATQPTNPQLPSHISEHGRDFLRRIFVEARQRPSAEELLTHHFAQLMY
Chain of Macrophage colony-stimulating factor 1 receptor (Homo sapiens) (P07333 whole entry): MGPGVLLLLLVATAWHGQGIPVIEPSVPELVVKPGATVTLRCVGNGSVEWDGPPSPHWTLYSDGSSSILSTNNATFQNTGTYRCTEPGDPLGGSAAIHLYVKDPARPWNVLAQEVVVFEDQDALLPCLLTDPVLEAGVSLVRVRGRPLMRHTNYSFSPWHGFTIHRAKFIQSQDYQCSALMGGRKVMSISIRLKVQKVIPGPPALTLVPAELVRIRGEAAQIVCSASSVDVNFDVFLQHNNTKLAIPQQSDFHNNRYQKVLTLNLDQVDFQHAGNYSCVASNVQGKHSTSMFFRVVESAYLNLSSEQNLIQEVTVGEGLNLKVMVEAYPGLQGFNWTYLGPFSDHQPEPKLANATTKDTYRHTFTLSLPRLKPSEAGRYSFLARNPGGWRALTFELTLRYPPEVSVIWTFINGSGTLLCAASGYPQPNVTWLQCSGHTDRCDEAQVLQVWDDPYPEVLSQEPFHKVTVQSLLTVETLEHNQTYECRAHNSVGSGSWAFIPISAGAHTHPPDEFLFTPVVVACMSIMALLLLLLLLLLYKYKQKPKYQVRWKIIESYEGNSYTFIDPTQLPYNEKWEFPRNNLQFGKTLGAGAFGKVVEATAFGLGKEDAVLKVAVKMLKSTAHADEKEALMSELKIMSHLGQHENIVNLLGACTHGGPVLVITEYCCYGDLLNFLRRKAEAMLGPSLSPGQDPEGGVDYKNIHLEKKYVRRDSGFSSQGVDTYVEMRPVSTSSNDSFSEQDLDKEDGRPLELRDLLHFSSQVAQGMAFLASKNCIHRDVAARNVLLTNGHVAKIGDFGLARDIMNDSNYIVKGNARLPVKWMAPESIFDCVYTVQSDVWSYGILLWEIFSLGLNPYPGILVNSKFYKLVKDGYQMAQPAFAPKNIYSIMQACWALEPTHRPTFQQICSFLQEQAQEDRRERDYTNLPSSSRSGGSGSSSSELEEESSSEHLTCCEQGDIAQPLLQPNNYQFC
Chain of Mitogen-activated protein kinase kinase kinase 7 (TAK1) (Homo sapiens) (O43318 whole entry, looked up): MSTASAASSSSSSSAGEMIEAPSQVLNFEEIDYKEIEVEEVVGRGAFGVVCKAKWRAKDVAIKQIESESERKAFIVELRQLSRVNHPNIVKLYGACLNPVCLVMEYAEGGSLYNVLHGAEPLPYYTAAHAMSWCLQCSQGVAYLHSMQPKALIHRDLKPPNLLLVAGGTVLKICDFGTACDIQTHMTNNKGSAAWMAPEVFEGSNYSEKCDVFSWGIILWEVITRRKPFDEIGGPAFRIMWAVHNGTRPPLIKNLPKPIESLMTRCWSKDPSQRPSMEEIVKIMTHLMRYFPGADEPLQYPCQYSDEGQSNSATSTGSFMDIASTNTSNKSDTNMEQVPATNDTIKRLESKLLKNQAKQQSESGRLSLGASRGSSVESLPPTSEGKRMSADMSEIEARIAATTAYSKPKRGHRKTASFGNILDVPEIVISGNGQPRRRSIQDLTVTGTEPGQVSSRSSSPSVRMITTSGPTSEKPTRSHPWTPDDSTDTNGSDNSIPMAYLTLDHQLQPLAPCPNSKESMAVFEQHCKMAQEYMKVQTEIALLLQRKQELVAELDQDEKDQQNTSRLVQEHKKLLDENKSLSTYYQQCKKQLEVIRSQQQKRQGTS
Chain of CYP2C9 (P11712 whole entry): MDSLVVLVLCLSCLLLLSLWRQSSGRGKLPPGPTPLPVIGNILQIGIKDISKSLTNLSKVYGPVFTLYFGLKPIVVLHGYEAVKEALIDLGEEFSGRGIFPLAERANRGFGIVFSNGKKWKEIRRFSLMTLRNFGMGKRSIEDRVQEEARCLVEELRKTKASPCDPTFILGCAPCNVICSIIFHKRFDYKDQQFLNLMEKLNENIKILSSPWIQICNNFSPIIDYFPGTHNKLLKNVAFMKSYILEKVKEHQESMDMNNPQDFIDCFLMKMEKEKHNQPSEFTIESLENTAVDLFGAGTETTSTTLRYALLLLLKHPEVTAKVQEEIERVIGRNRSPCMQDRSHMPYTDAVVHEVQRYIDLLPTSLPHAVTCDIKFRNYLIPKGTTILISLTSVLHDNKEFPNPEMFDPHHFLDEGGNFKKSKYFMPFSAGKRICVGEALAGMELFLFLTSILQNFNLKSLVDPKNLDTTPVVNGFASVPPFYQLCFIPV
Chain of Mitogen-activated protein kinase 14 (Homo sapiens) (Q16539 whole entry): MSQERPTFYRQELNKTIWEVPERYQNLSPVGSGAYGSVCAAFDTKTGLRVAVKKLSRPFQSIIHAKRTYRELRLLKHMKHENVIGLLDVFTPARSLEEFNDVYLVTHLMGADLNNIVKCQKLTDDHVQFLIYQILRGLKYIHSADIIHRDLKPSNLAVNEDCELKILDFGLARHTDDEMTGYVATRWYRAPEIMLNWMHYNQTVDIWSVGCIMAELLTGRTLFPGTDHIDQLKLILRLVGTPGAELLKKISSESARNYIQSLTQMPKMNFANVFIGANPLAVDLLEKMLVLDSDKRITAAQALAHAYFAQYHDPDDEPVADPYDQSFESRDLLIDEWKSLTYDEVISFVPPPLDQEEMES

CN(C)CCOc1cc(-c2cn[nH]c2)ccc1NC(=O)C1COc2ccccc2O1 (stereo not drawn) [SR-3677]
inhibition (Rattus norvegicus [1]): 17%
inhibition [2]: < 10%
inhibition [3]: < 10%
inhibition [4]: < 10%
inhibition [5]: 6%
inhibition [6]: < 10%
inhibition [7]: < 10%
inhibition (Rattus norvegicus [8]): -6%
inhibition (Rattus norvegicus [9]): 22%
Cmax (in vivo): 50 nM
inhibition [10]: < 10%
inhibition [11]: < 10%
inhibition [12]: < 10%
clearance [13]: 61 mL/min/kg
inhibition [14]: < 10%
inhibition [15]: < 10%
inhibition [16]: < 10%
inhibition [17]: < 10%
inhibition [18]: < 10%
inhibition at 10 µM (CYP2C9): 80%
inhibition [19]: < 10%
inhibition [20]: < 10%
inhibition [21]: < 10%
inhibition [22]: -4%
inhibition [23]: < 10%
inhibition [24]: < 10%
inhibition [25]: < 10%
inhibition [26]: < 10%
inhibition [27]: < 10%
inhibition [28]: 1%
inhibition [29]: 1%
inhibition (Homo sapiens): 12%
inhibition [30]: < 10%
inhibition [31]: < 10%
inhibition [32]: < 10%
inhibition [33]: 10%
inhibition [34]: < 10%
inhibition [35]: -7%
inhibition [36]: < 10%
inhibition [37]: < 10%
inhibition [38]: < 10%
inhibition [39]: < 10%
inhibition [40]: < 10%
Vd [41]: 3 L/kg
inhibition [42]: < 10%
inhibition [43]: < 10%
inhibition [44]: < 10%
inhibition [45]: < 10%
